What was measured:
[1] = biological target: T1, Alpha-1B adrenergic receptor (Homo sapiens, UniProt P35368); assay: Binding affinity towards cloned human alpha-1B adrenergic receptor was determined using [125]-HEAT as radioligand
T1 sequence (P35368 whole entry): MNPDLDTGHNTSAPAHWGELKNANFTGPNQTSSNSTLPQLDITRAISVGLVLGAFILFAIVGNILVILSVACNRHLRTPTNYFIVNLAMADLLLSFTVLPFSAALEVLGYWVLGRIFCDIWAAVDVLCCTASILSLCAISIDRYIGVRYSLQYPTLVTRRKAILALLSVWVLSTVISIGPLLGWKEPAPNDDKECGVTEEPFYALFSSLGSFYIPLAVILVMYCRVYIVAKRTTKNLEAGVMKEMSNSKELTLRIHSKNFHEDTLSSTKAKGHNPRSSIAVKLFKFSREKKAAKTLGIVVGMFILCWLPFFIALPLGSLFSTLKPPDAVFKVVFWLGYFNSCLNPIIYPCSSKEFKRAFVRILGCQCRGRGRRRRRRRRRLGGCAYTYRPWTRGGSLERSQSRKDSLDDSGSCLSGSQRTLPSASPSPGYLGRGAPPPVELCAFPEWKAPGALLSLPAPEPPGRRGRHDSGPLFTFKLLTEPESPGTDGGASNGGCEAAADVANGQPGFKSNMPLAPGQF
Procedure, shortened: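 Human α1a, α1b and α1d cDNAs transiently expressed in COS-1 cells (DEAE-dextran); membranes harvested 72 h post-transfection. Competition versus 50 pM [125I]HEAT (final), 0.1 pM–10 μM test compound in half-log steps, in TNE buffer pH 7.4. Membrane protein 0.1 μg (α1a, α1b) or 2.6 μg (α1d); 1 h at 25 °C. Filtration, scintillation counting; Ki = IC50/(1 + [L]/Kd). Ratios are subtype Ki over α1a Ki.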

Rattus norvegicus [2] = organism: Rattus norvegicus; assay: Antagonist dissociation equilibrium constant was tested against rat aorta contraction; format: functional
Procedure, shortened: (§1)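 Isolated Long Evans male rat (275 ± 25 g) abdominal aortic strips (3-4 mm wide) or prostate strips (8-10 mm x 1-2 mm), 2 g resting tension, modified Krebs at 37 °C, 95% O2/5% CO2, pH 7.4, 60 min equilibration; isometric tension.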

Rattus norvegicus [3] = organism: Rattus norvegicus; assay: Antagonist dissociation equilibrium constant was tested against rat prosta contraction; format: functional; procedure, shortened: as §1
[4] = Ratio of rat aorta KB to rat prostate KB; format: functional
Procedure, shortened: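 Long Evans male rats (275 ± 25 g); aortic and prostate strips at 2 g resting tension in modified Krebs, 37 °C, 95% O2/5% CO2, pH 7.4, isometric recording. Cumulative NE curves (0.001–100 μM), repeated after 5 min with one of three antagonist concentrations. KB = [B]/(CR − 1) from EC50 shifts; value is aorta KB divided by prostate KB.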

D(3) dopamine receptor = D(3) dopamine receptor (Homo sapiens, UniProt P35462); assay: Binding affinity towards recombinant human Dopamine receptor D3 was determined using [3H]spiperone as radioligand
Chain of D(3) dopamine receptor (P35462 whole entry): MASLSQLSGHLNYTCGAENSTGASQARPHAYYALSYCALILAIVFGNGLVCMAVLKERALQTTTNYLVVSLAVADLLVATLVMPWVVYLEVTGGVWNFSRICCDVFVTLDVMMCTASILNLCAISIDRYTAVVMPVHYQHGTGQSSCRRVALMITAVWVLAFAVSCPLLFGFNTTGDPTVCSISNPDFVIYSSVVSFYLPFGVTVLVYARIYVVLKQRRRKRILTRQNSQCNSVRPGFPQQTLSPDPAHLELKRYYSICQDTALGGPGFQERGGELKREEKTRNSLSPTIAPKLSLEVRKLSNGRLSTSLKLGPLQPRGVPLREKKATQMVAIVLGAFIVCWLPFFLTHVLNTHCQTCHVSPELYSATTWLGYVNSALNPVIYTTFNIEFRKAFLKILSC

D(2) dopamine receptor [5] = biological target: T2, D(2) dopamine receptor (Homo sapiens, UniProt P14416); assay: Binding affinity towards recombinant human Dopamine receptor D2L was determined using [3H]spiperone as radioligand
T2 sequence (P14416 whole entry): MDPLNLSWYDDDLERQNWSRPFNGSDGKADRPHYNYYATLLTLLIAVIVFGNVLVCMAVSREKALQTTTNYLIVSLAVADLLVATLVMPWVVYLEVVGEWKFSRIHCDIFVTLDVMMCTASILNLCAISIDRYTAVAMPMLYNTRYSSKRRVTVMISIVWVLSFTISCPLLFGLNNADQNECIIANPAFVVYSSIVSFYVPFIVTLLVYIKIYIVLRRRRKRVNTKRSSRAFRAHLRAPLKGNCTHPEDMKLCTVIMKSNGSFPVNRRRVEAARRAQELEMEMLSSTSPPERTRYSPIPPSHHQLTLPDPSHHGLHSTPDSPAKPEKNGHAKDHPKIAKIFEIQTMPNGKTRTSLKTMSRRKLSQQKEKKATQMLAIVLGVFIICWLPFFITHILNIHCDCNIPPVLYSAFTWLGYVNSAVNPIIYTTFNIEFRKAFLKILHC
Procedure, shortened: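 CHO-expressed human D2L membranes; [3H]spiperone, 25 °C for 120 min, pH 7.4 Tris-HCl/NaCl/EDTA buffer; haloperidol (10 μM) for nonspecific binding. Filtration, scintillation counting. IC50 by nonlinear least squares fitting; Ki by Cheng–Prusoff; mean ± SEM, three independent experiments.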

[6] = biological target: 5-hydroxytryptamine receptor 1A (Homo sapiens, UniProt P08908); assay: Binding affinity towards recombinant human 5-hydroxytryptamine 1A receptor was determined using [3H]8-OH-DPAT as radioligand
Chain of 5-hydroxytryptamine receptor 1A (P08908 whole entry): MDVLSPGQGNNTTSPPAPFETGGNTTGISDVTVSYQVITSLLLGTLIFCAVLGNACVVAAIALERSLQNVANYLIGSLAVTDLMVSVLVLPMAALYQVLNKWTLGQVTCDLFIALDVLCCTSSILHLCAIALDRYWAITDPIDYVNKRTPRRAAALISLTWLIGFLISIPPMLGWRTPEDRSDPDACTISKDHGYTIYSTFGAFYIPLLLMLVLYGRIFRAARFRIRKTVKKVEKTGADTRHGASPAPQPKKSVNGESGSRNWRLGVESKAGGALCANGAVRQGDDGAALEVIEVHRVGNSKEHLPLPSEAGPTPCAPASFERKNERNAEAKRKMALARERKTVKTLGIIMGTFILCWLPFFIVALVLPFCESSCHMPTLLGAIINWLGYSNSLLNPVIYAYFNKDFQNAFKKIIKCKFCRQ
Procedure, shortened: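 Human 5-HT1A receptor expressed in CHO cells, membranes used. [3H]8-OH-DPAT, 60 min at 25 °C in Tris-HCl/NaCl/EDTA buffer, pH 7.4. Metergoline (10 μM) gave nonspecific binding. Filtered, scintillation counted. Ki from IC50 (nonlinear regression) by Cheng–Prusoff, mean ± SEM of three independent experiments.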

[7] = biological target: phenylalkylamine-sensitive L-type Ca2+ channel (Rattus norvegicus, UniProt P22002+P27732+Q02485); assay: Inhibition of [3H]nitrendipine binding to phenylalkylamine-sensitive [Ca2+] L-type channels in rat cerebral cortex at 1 uM; format: tissue-based; settings: probe [3H]nitrendipine
D(2) dopamine receptor [8] = biological target: T2, D(2) dopamine receptor; assay: Binding affinity towards recombinant human Dopamine receptor D2S was determined using [3H]spiperone as radioligand
Procedure, shortened: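 Recombinant human D2S in CHO cell membranes; [3H]spiperone incubated 120 min at 37 °C, buffer 50 mM Tris-HCl, 150 mM NaCl, 5 mM EDTA, pH 7.4; nonspecific with 10 μM haloperidol. Filtered, counted by scintillation. Ki via Cheng–Prusoff from fitted IC50, mean ± SEM of three experiments.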

[9] = biological target: 5-hydroxytryptamine receptor 7 (Homo sapiens, UniProt P34969); assay: Binding affinity towards recombinant human 5-hydroxytryptamine 7 receptor was determined using [3H]LSD as radioligand
Chain of 5-hydroxytryptamine receptor 7 (P34969 whole entry): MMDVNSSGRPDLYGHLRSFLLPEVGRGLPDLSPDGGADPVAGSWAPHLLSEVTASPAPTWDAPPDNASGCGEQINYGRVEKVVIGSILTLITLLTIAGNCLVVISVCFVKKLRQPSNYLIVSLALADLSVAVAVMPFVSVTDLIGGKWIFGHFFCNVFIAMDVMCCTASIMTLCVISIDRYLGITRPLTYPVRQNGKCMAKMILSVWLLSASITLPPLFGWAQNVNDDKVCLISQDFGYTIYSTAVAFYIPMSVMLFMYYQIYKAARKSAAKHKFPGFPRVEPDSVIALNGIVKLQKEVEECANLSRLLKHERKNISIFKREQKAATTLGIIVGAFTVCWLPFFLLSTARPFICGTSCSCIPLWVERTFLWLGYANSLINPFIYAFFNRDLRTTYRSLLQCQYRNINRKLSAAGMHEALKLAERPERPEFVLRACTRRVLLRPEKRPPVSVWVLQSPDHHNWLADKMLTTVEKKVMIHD
Procedure, shortened: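 Membranes were from CHO cells expressing recombinant human 5-HT7. [3H]LSD binding was run for 120 min at 37 °C in 50 mM Tris-HCl, 150 mM NaCl, 5 mM EDTA, pH 7.4, with nonspecific binding set by 5 μM 5-HT. Filtration and scintillation counting followed. Ki came from IC50 by Cheng–Prusoff, mean ± SEM of three experiments.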

[10] = biological target: Alpha-2B adrenergic receptor (Rattus norvegicus, UniProt P19328); assay: Binding affinity towards rat alpha-2B adrenergic receptor was determined using [3H]yohimbine as radioligand
Chain of Alpha-2B adrenergic receptor (P19328 whole entry): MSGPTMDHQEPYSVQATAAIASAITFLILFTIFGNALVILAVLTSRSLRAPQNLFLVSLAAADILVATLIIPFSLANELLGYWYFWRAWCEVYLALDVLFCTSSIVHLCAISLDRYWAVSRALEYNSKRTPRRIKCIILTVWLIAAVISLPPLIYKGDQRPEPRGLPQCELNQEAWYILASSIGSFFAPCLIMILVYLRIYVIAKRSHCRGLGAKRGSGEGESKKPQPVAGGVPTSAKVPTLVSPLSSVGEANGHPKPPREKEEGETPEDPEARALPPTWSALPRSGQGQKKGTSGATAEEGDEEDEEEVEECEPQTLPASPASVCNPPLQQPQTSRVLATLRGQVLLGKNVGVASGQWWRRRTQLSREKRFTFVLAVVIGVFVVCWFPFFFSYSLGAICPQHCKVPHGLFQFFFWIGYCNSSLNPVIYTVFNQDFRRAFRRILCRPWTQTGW
Procedure, shortened: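 Membranes from rat kidney cortex; [3H]yohimbine binding at 25 °C for 30 min in 50 mM Tris-HCl, 150 mM NaCl, 5 mM EDTA, pH 7.4. Nonspecific binding defined with 10 μM phentolamine. Filtration, washes, scintillation counting. IC50 from nonlinear regression, Ki by Cheng–Prusoff, mean ± SEM of three independent experiments.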

[11] = biological target: Dihydropyridine-sensitive L-type Ca2+ channel (Rattus norvegicus, UniProt P22002+P27732+Q02485); assay: Inhibition of [3H]nitrendipine binding to Dihydropyridine-sensitive L-type [Ca2+] channel in rat cerebral cortex at 1 uM; format: tissue-based; settings: probe [3H]nitrendipine
Procedure, shortened: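 Rat cerebral cortex membranes as source of dihydropyridine-sensitive L-type Ca2+ channels; [3H]nitrendipine, 25 °C for 90 min, pH 7.4 Tris-HCl/NaCl/EDTA; 1 μM nifedipine for nonspecific binding. Percent inhibition at the single compound concentration given in each line; filtration, scintillation counting.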

[12] = biological target: Histamine H1 receptor (Cavia porcellus) (UniProt P31389); assay: Compound at 1 uM was tested for the inhibition of radioligand [3H]pyrilamine binding to peripheral histamine H1 receptor in guinea pig lung
Chain of Histamine H1 receptor (Cavia porcellus) (P31389 whole entry): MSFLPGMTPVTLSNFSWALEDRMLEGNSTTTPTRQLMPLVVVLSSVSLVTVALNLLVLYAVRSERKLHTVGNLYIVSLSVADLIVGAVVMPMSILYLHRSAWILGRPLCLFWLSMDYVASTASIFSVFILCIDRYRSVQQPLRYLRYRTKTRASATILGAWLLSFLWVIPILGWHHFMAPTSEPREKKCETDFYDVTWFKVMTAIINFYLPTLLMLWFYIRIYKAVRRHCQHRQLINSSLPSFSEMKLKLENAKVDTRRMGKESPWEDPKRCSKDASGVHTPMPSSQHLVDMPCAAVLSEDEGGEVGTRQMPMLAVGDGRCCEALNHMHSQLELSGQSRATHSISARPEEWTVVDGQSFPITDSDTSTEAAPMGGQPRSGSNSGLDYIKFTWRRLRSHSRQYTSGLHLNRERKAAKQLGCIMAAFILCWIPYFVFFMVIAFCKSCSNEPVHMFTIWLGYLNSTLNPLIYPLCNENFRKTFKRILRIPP

Rattus norvegicus [13] = organism: Rattus norvegicus; assay: Displacement of [3H]-idazoxan from imidazoline receptor I-2 of rat cerebral cortex; format: tissue-based; settings: concentration not given here
Procedure, shortened: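 Rat cerebral cortex membranes; [3H]idazoxan at 25 °C for 30 min in 50 mM Tris-HCl, 150 mM NaCl, 5 mM EDTA, pH 7.4; nonspecific binding with 1 μM idazoxan. Filtered, washed three to four times, scintillation counted; duplicate determinations.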

SMILES	Ki [1] [nM]	Ki (D(3) dopamine receptor) [nM]	Ki (D(2) dopamine receptor [5]) [nM]	Ki [6] [nM]	inhibition at 1 µM [7] [%]	Ki (D(2) dopamine receptor [8]) [nM]	Ki [9] [nM]	Ki [10] [nM]	inhibition at 1 µM [11] [%]	inhibition [12] [%]	inhibition (Rattus norvegicus [13]) [%]	pKB (Rattus norvegicus [2])	pKB (Rattus norvegicus [3])	Ratio [4]
CC(C)Oc1ccccc1N1CCN(C[C@@H](O)CNC(=O)c2ccc3c(c2)C(=O)N(c2ccc(N(C)C)cc2)C3=O)CC1	> 2000	62	23	15	57	25	10	169	–	–	–	5.84	7.39	35.2
CC(C)Oc1ccccc1N1CCN(C[C@@H](O)CNC(=O)c2ccc3c(c2)C(=O)N(c2cccc(F)c2)C3=O)CC1	> 2000	–	–	–	81	–	–	–	67	69	–	6.47	7.81	22.6
CCOc1ccccc1OCCN[C@H](C)Cc1ccc(OC)c(S(N)(=O)=O)c1 [TAMSULOSIN]	1.92	0.28	13	–	20	78	84	80	22	7	64	10.76	9.33	–

More lines, main results first:

Ki [1] [nM]	Ki (D(3) dopamine receptor) [nM]	Ki (D(2) dopamine receptor [5]) [nM]	Ki [6] [nM]	inhibition at 1 µM [7] [%]	Ki (D(2) dopamine receptor [8]) [nM]	Ki [9] [nM]	Ki [10] [nM]	inhibition at 1 µM [11] [%]	inhibition [12] [%]	inhibition (Rattus norvegicus [13]) [%]	SMILES	pKB (Rattus norvegicus [2])	pKB (Rattus norvegicus [3])	Ratio [4]
> 1650	–	–	–	–	–	–	–	–	–	–	Cc1ccc(N2C(=O)c3ccc(C(=O)NC[C@H](O)CN4CCN(c5ccccc5OC(C)C)CC4)cc3C2=O)cc1	5.9	6.78	7.6
361	–	–	–	–	–	–	–	–	–	–	COc1ccc(N2C(=O)c3ccc(C(=O)NCCCN4CCN(c5ccccc5OC(C)C)CC4)cc3C2=O)cc1	–	–	–
> 2000	–	–	–	69	–	–	–	53	–	–	Cc1ccc(N2C(=O)c3ccc(C(=O)NCCCN4CCN(c5ccccc5OC(C)C)CC4)cc3C2=O)cc1	–	–	–
482	–	–	–	72	–	–	–	76	75	66	CC(C)Oc1ccccc1N1CCN(CCCNC(=O)c2ccc3c(c2)C(=O)N(c2cccc(F)c2)C3=O)CC1	–	–	–

— ChEMBL document CHEMBL1133729, “Design, synthesis, and structure-activity relationships of phthalimide-phenylpiperazines: a novel series of potent and selective alpha(1)(a)-adrenergic receptor antagonists” (J Med Chem, 2000)
